Measurements: PMC10558795 (Redox Biology, 2023)

Experiments:
NQO1-YFP H1299 cells = test: Cell viability; assay type: cell-based, human; details: Homo sapiens, NCI-H1299, read-out: Cell viability (IC50, μM)
Method in brief: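 NQO1-YFP H1299 reporter cells (YFP in NQO1 intron 1, constitutive mCherry) were seeded 1000/well in 384-well plates and cultured overnight. Primary screen: 1 μM compound in 0.1% DMSO, one well each, with CDDO 200 nM and 0.1% DMSO controls. Retests used 10-point serial dilutions from 10 µM in triplicate, with brusatol control. Imaged at 0, 24, 48, 64 h (YFP = NRF2 activity, mCherry = viability); IC₅₀ by curve fit.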

KYSE70 cells = test: High-content cytotoxicity screen; assay type: cell-based, human; details: Homo sapiens, KYSE-70, 72 h, read-out: Cell proliferation (IC50, μM)
Method in brief: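 Cells were seeded at 1200/well in 384-well plates and cultured overnight. Test compound was added at […] serial dilution from 10 µM, in triplicate, for 3 days. Controls were 0.1% DMSO (negative), 30 µM benzethonium chloride and 0.1% Triton X-100 added just before staining (positive). Cells were stained with 0.5 µg/ml Hoechst and 100 nM YOYO1, four 4× images per well. Normalized total-cell and dead-cell percentages were fitted for IC₅₀.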

[1] = system: NRF2 and NQO1 expression in NRF2^Mut-KYSE180 cells; test: Western blotting of NRF2 and NQO1 expression in KYSE180 cells; assay type: cell-based, human
Method in brief: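 NRF2-mutant KYSE180 cells (37 °C, 5% CO₂) treated with test compound; nuclear and cytosolic fractions prepared with a nuclear extraction kit. Proteins separated by SDS-PAGE onto nitrocellulose, primary antibody overnight at 4 °C, chemiluminescence on film. Bands quantified by densitometry, mean ± SD, Student's t-test.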

[2] = system: NRF2 expression in NRF2^WT-KYSE450 cells; test: NRF2 expression in KYSE450 cells; assay type: cell-based, human
Method in brief: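 Nuclear and cytosolic fractions prepared with an extraction kit, or whole-cell lysates in RIPA buffer. Proteins separated by SDS-PAGE, transferred to nitrocellulose, blocked and probed with primary antibody overnight at 4 °C. Chemiluminescence detected on film and quantified by densitometry; band data as mean ± SD, Student's t-test.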

adult wild-type mice = test: Dose-finding experiment in adult wild-type mice; assay type: in vivo, mouse
Method in brief: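 Adult wild-type mice, n = 5 per group, dosed orally once daily for 4 weeks with test compound dissolved in N-methyl-2-pyrrolidone:PEG300 (1:9). Grooming, physical strength, movement and body weight tracked during dosing; blood collected for complete blood count, analysed by ANOVA.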

[3] = system: Sox2CreER;LSL-Nrf2^E79Q/+ mice; test: Therapeutic effect on the NRF2^high esophageal phenotype in Sox2CreER; assay type: in vivo, mouse
Method in brief: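 Sox2CreER;LSL-Nrf2^E79Q/+ mice induced with tamoxifen (75 mg/kg/day i.p., 5 days), then given oral test compound in N-methyl-2-pyrrolidone:PEG300 (1:9). Part of forestomach resected at Week 1; rest of forestomach and esophageal epithelium taken at Week 3 sacrifice, with BrdU 50 mg/kg i.p. 2 h before. Analysis by Western blotting, H&E, and IHC (DAB, no-primary-antibody controls).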

[4] = system: mouse NRF2 target genes in the esophageal epithelium; test: RNAseq of esophageal epithelium of Sox2CreER; assay type: in vivo; details: PYR given after tamoxifen induction
Method in brief: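 Sox2CreER;LSL-Nrf2^E79Q/+ mice induced with tamoxifen (75 mg/kg/day i.p., 5 days), then dosed orally with test compound in N-methyl-2-pyrrolidone:PEG300 (1:9). Part of forestomach resected at Week 1; esophageal epithelium harvested at sacrifice, Week 3. Total RNA sequenced; data normalized; overall NRF2 target-gene expression calculated at natural log scale.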

[5] = PYR given after tamoxifen induction

CCc1nc(N)nc(N)c1-c1ccc(Cl)cc1 [PYR, Pyrimethamine]
IC50 (NQO1-YFP H1299 cells): 1.17 µM
IC50 (KYSE70 cells): > 10 µM
Expression of nuclear NRF2 and cytoplasmic NQO1 [1]: inhibited the expression of nuclear NRF2 and cytoplasmic NQO1 in a dose- and time-dependent manner
NRF2 expression [2]: upregulated NRF2 expression
Myelosuppression (complete blood count) (adult wild-type mice; 30 mg/kg/day): not myelosuppressive
Myelosuppression (complete blood count) (adult wild-type mice; 60 mg/kg/day, p.o., 4 weeks): resulted in myelosuppression including leukopenia and lymphopenia
Impact on body weight and general health (adult wild-type mice; 15, 30 and 60 mg/kg/day, p.o., 4 weeks): did not observe any negative impact
NRF2^high esophageal phenotype ([3]; 30 mg/kg/day, p.o.): effectively inhibited
Toxicity ([3]; 30 mg/kg/day, p.o.): no observed toxicity
Expression of NRF2 and its target genes (HMOX1 and AKR1C3) in the esophageal epithelium [3, 5]: significantly inhibited the expression
NQO1, GCLC and GCLM expression in the esophageal epithelium [3, 5]: inhibited, yet without statistical significance
NRF2 expression in the forestomach [3, 5]: significantly inhibited
Overall mRNA expression level of mouse NRF2 target genes in the esophageal epithelium [4]: significantly inhibited the overall mRNA expression level
